Results collected from several papers.
Cell line: A549
Observed: cell growth or viability

C#Cc1cccc(Nc2ncnc3cc(OCCOC)c(OCCOC)cc23)c1 — IC50 (MTT; 72 h): 25.6 µM
O=C(O)c1ccc2c(c1)nc(Nc1cccc(Cl)c1)c1ccncc12 — IC50 (resazurin; 48 h): 11.5 µM
Cc1ncc(CN2CCN(Cc3ccccn3)CC2)c2cc(C(=O)c3ccc4c(c3)OCCO4)oc12 — IC50 (MTT; 72 h): 57.2 µM
Cc1nc(N(Cc2ccccc2)c2ccc3c(c2)/C(=C/c2ccccc2)C(=O)N3Cc2ccccc2)c2ccccc2n1 (mixture of isomers) — IC50 (MTT): 0.64 µM
C=C(F)C(=O)N1CCN(c2nc(OC[C@@H]3CCCN3C)nc3c2CCN(c2cccc4cccc(Cl)c24)C3)C[C@@H]1CC#N — IC50 (ATP luminescence): 2.17 µM
Cc1nc(Nc2ccc3c(c2)/C(=C/c2ccccc2C)C(=O)N3)c2ccccc2n1 — IC50 (MTT): 18.2 µM
Cc1ccc2c(-c3cc4c(CNCc5cccnc5)cnc(C)c4o3)cc(=O)oc2c1C — IC50 (MTT; 72 h): 36.4 µM
O=C(C=Cc1ccccc1)Nc1cc(-c2ccnc(N3CCOCC3)c2)ccn1 — IC50 (MTT; 72 h): 0.444 µM
COc1cc2ncnc(N(C)c3ccc4c(c3)/C(=C/c3cccc(Cl)c3)C(=O)N4C)c2cc1OC — IC50 (MTT): 5.83 µM
C=CC(=O)N1CCN(c2nc(=O)n(-c3c(C)ccnc3C(C)C)c3nc(-c4c(O)cccc4F)c(F)cc23)[C@@H](C)C1 — IC50 (ATP luminescence): > 10 µM
Cc1nc(Nc2ccc3c(c2)/C(=C/c2ccccc2Cl)C(=O)N3)c2ccccc2n1 — IC50 (MTT): 5.67 µM
C[C@H]1Oc2cc(cnc2N)-c2c(nn(C)c2C#N)CN(C)C(=O)c2ccc(F)cc21 — IC50: > 8.41 µM
[NH2][Pt]([NH2])([Cl])[Cl] — IC50 (MTT): 9.5 µM
